Source: ChEMBL document CHEMBL3822382 (Eur J Med Chem, 2016)
The source made the active and inactive calls. No cut-off for these calls is given here.

What was measured:
[1] = tested on: Chorioallantoic membrane; assay: Antivascular activity in fertilized white leghorn egg chorioallantoic membrane assessed as disruption of preformed blood vessel at 2.5 to 5 nmol after 24 to 48 hrs by stereomicroscopic analysis; format: functional, tissue-based; conditions: Gallus gallus
[2] = Cell cycle arrest in human MCF7/Topo cells assessed as accumulation at subG1 phase at 100 nM after 24 hrs by propidium iodide staining-based flow cytometry (reference value: 4.6%); format: functional
[3] = Growth inhibition of human 518A2 cells after 24 hrs by MTT assay; format: functional, cell-based; conditions: 518A2, 24 h
In short: (§1)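 Cells seeded at 5000/well (Ea.hy926 10,000/well) and exposed for 24 h to dilution series of 100 µM–5 pM, with DMSO as solvent control. MTT (0.5 mg/mL final) for 2 h. Formazan dissolved in SDS/acetic acid/DMSO and read at 570 nm against a 630 nm background. Viability taken relative to DMSO controls; IC50 from dose–response curves, mean of four independent experiments.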

[4] = Cell cycle arrest in human HCT116 cells expressing wild type p53 assessed as apoptotic index ratio at 50 nM after 24 hrs by propidium iodide staining-based flow cytometry relative to control; format: functional; conditions: HCT-116
[5] = species: Sus scrofa; assay: Inhibition of porcine brain alpha/beta tubulin polymerization at 5 uM measured every 20 sec by microplate reader analysis
[6] = Cell cycle arrest in human HCT116 cells expressing wild type p53 assessed as accumulation at S phase at 50 nM after 24 hrs by propidium iodide staining-based flow cytometry (reference value: 15.3%); format: functional; conditions: HCT-116
[7] = tested on: EA.hy 926; assay: Antivascular activity in human EAhy926 cells assessed as induction of retraction of cells to nodes at 250 nM after 16 hrs by light microscopic analysis; format: functional, cell-based
In short: (§2)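 Ea.hy926 cells (100,000/well) were seeded on Matrigel-coated coverslips and allowed 12 h to form vessel-like networks. Test agent (CA-4 100 nM; indoles 250 nM) or DMSO was then added for 16 h, and networks were documented by light microscopy. Viability was checked by 2 h MTT (0.5 mg/mL) relative to DMSO controls.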

[8] = tested on: HT-29; assay: Growth inhibition of combretastatin A-4 resistant human HT-29 cells after 24 hrs by MTT assay; format: functional, cell-based; conditions: HT-29, 24 h; in short: as §1
[9] = tested on: HT-29; assay: Growth inhibition of combretastatin A-4 resistant human HT-29 cells after 72 hrs by MTT assay; format: functional, cell-based; conditions: HT-29, 72 h
In short: (§3)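 5000 cells/well exposed for 72 h to dilution series of 100 µM–5 pM, with DMSO as solvent control. MTT 0.5 mg/mL final for 2 h, absorbance at 570/630 nm. Percentage viable cells taken versus DMSO controls; IC50 from dose–response curves, mean of four independent experiments.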

[10] = Growth inhibition of human EAhy926 cells after 24 hrs by MTT assay; format: cell-based; conditions: EA.hy 926, 24 h; in short: as §1
[11] = Cell cycle arrest in human MCF7/Topo cells assessed as accumulation at S phase at 100 nM after 24 hrs by propidium iodide staining-based flow cytometry (reference value: 16%); format: functional
[12] = Cell cycle arrest in human HCT116 cells expressing wild type p53 assessed as accumulation at G2/M phase at 50 nM after 24 hrs by propidium iodide staining-based flow cytometry (reference value: 21%); format: functional; conditions: HCT-116
[13] = tested on: EA.hy 926; assay: Antivascular activity in human EAhy926 cells assessed as change in cell morphology from stretched to rounded form at 250 nM after 16 hrs by light microscopic analysis; format: functional, cell-based; in short: as §2
[14] = Growth inhibition of p53 null human HCT116 cells after 72 hrs by MTT assay; format: functional, cell-based; conditions: HCT-116, 72 h
In short: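 HCT-116 cells, p53 wild-type or p53-/-, seeded at 5000/well and treated 72 h with dilution series (100 µM–5 pM) or DMSO. MTT 0.5 mg/mL for 2 h, absorbance at 570/630 nm. Viability relative to DMSO controls; IC50 from dose–response curves, mean of three independent experiments ± S.D.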

[15] = Cell cycle arrest in human MCF7/Topo cells assessed as accumulation at G2/M phase at 100 nM after 24 hrs by propidium iodide staining-based flow cytometry (reference value: 31.6%); format: functional
[16] = Growth inhibition of human 518A2 cells after 72 hrs by MTT assay; format: functional, cell-based; conditions: 518A2, 72 h; in short: as §3
[17] = Growth inhibition of primary chicken fibroblasts after 48 hrs by MTT assay; format: cell-based; conditions: Gallus gallus, Fibroblast
In short: (§4)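 Chicken heart fibroblasts explanted from 10-day-old embryos, seeded at 10,000/well; cardiomyocytes seeded at 20,000/well. Dilution series given for 48 h, DMSO as control. MTT 0.5 mg/mL for 2 h, absorbance at 570/630 nm. Viability versus DMSO controls; IC50 from dose–response curves, mean of three independent experiments.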

[18] = Cell cycle arrest in human MCF7/Topo cells assessed as apoptotic index ratio at 100 nM after 24 hrs by propidium iodide staining-based flow cytometry relative to control; format: functional
[19] = Cell cycle arrest in human HCT116 cells expressing wild type p53 assessed as G2/M index ratio at 50 nM after 24 hrs by propidium iodide staining-based flow cytometry relative to control; format: functional; conditions: HCT-116
[20] = Growth inhibition of chicken cardiomyocytes after 48 hrs by MTT assay; conditions: Gallus gallus, Cardiomyocyte; in short: as §4
[21] = Cell cycle arrest in human MCF7/Topo cells assessed as G2/M index ratio at 100 nM after 24 hrs by propidium iodide staining-based flow cytometry relative to control; format: functional
[22] = Cell cycle arrest in human HCT116 cells expressing wild type p53 assessed as accumulation at S phase at 100 nM after 24 hrs by propidium iodide staining-based flow cytometry (reference value: 15.3%); format: functional; conditions: HCT-116
[23] = Cell cycle arrest in human HCT116 cells expressing wild type p53 assessed as accumulation at G2/M phase at 100 nM after 24 hrs by propidium iodide staining-based flow cytometry (reference value: 21%); format: functional; conditions: HCT-116
[24] = Cell cycle arrest in human HCT116 cells expressing wild type p53 assessed as accumulation at subG1 phase at 100 nM after 24 hrs by propidium iodide staining-based flow cytometry (reference value: 7.1%); format: functional; conditions: HCT-116
[25] = Cell cycle arrest in human HCT116 cells expressing wild type p53 assessed as G2/M index ratio at 100 nM after 24 hrs by propidium iodide staining-based flow cytometry relative to control; format: functional; conditions: HCT-116
[26] = Cell cycle arrest in human HCT116 cells expressing wild type p53 assessed as accumulation at G1 phase at 50 nM after 24 hrs by propidium iodide staining-based flow cytometry (reference value: 56.7%); format: functional; conditions: HCT-116
[27] = Cell cycle arrest in human HCT116 cells expressing wild type p53 assessed as apoptotic index ratio at 100 nM after 24 hrs by propidium iodide staining-based flow cytometry relative to control; format: functional; conditions: HCT-116
[28] = Cytotoxicity against fertilized white leghorn chicken embryos in CAM model assessed as lethality at 5 nmol after 24 hrs relative to control; format: organism-based, Gallus gallus; conditions: in vivo
In short: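 Day-5 fertilized eggs (37 °C, 50-60% humidity) windowed, with 6 mm silicon rings placed on CAM vessels and incubated a further 24 h. Compound diluted to 500 µM in PBS and pipetted inside the ring (10 µL = 5 nmol); DMSO control. Vessel changes documented by stereomicroscopy at 0, 12 and 24 h.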

SMILES	Activity [1]	Activity [2]	IC50 [3]	Ratio [4]	inhibition [5]	Activity [6]	Activity [7]	IC50 [8]	IC50 [9]	IC50 [10]	Activity [11]	Activity [12]	Activity [13]	IC50 [14]	Activity [15]	IC50 [16]	IC50 [17]	Ratio [18]	Ratio [19]	IC50 [20]	other results
COc1cc(-c2ncn(C)c2-c2ccc3c(c2)c(Cl)cn3C)cc(Br)c1OC.Cl	inactive	24.6%	51.9 nM	10.2	inactive	12.7%	Active	31.3 nM	23.4 nM	29.9 nM	8.6%	17.2%	Active	21.3 nM	52.4%	28.2 nM	23 µM	21.1	0.9	3970 nM	Ratio [21]: 5.5; Activity [22]: 5.4%; Activity [23]: 59.7%; Activity [24]: 25.9%; Ratio [25]: 17.9; Activity [26]: 53.9%; Ratio [27]: 19.7; mortality at 24 h [28]: 33%
COc1cc(-c2ncn(C)c2-c2ccc3c(c2)c(Cl)cn3C)cc(OC)c1OC	inactive	30.7%	65.4 nM	24.4	Active	11.1%	Active	26.2 nM	15.6 nM	24.6 nM	9.9%	14.6%	Active	26.2 nM	42.9%	18.2 nM	11.6 µM	27.2	0.9	1870 nM	Ratio [21]: 3.9; Activity [22]: 7.8%; Activity [23]: 50.5%; Activity [24]: 32.4%; Ratio [25]: 14.8; Activity [26]: 43.6%; Ratio [27]: 26.1; mortality at 24 h [28]: 80%
